Screening data: PubChem BioAssay, The Scripps Research Institute Molecular Screening Center
Sampled rows, rich in hits. Any-hit rate of the full collection: about 1.8%.
NPY-Y1 PAM-ag: human NPY-Y1 potentiation or agonism, primary screen; NPY-Y1 expressing cells, potentiator/agonist activation; 220,000 tested, 0.37% active; activation, % at 3.6 µM; in the data active means activation above about 33%, passing the limit was not always enough;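 further: cells stimulated with NPY at EC10 then isoproterenol at EC100; 0% = low agonist plus stimulus and 100% = saturating agonist plus stimulus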
Target sequence (P25929 whole entry, looked up): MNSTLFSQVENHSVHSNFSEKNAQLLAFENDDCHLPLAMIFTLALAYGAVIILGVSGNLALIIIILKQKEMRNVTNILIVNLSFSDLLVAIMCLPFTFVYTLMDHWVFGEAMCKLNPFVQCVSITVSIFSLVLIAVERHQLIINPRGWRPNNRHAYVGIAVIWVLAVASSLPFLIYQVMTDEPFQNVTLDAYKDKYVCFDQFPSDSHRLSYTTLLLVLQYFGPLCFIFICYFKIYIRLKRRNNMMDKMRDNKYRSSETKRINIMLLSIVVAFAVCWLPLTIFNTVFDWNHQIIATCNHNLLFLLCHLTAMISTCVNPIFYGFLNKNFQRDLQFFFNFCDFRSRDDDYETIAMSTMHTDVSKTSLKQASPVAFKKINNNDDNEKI
NPY2 pot ag: potentiates or activates human NPY-Y2 receptor; activation, % at 3.6 µM; P49146; 220,000 tested, 0.45% active; cells expressing NPY-Y2, potentiator/agonist read-out; in the data active means activation above about 27%;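 further: cells stimulated with NPY near EC25 plus isoproterenol at EC100; 0% = vehicle plus submaximal agonist and 100% = vehicle plus saturating agonist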
NPY Y1 blocker: NPY-Y1 (human) receptor antagonism; HEK293-CNG Y1 cells, membrane potential fluorescence; NPY at EC95, then isoproterenol; 200,000 tested, 1% active; inhibition, % at 3.6 µM; AID 1040;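 active means inhibition above the campaign mean inhibition of all tested compounds plus 3 SD, cut at about 20% in these data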;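 further: 0% = DMSO wells given NPY plus isoproterenol and 100% = isoproterenol alone without NPY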
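Test system: HEK293 cells co-expressing NPY Y1 receptor and cyclic-nucleotide gated channel; Also added: NPY (25 nM), isoproterenol (1 µM), Ro 20-1724 (25 µM); Compound dosing: one concentration, 3.6 µM, in 0.4% DMSO; Timing: dye 3 h, compound 60 min room temperature, stimulation 45 min; Technique: Membrane-potential fluorescent dye readout.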
NPY Y2 blocker: antagonists of human neuropeptide Y receptor Y2; 140,000 tested, 0.99% active; inhibition, % at 2.7 µM; NPY-Y2 expressing cells, antagonist mode; in the data active means inhibition above about 17%;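 further: 0% = vehicle with agonist challenge and 100% = reference antagonist with challenge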
* hit, by the source's call; · = not tested or not shown.

SMILES	NPY-Y1 PAM-ag	NPY2 pot ag	NPY Y1 blocker	NPY Y2 blocker
CCOC(=O)COc1ccc2c3c(c(=O)oc2c1C)CCC3	-32	0	4	4
Nc1nc(-c2cccc(NS(=O)(=O)c3ccccc3)c2)cs1	-13	-9	1	-1
O=C(Nc1ccccc1)C1CC2CCCC(C1)C2=O (configuration not stated)	5	13	5	-1
COC(=O)CN1C(=O)N/C(=C/c2ccccc2OC)C1=O	4	2	8	·
COc1ccc(-c2csc3nc(C)nc(N4CCC(C)CC4)c23)cc1OC	-29	-19	21*	·
Cc1nn(-c2ccccc2)c(C)c1/C=N/NC(=O)CSc1nnc(SCc2ccc(Cl)cc2)s1	17	2	-1	6
CCOC(=O)C1(CCc2ccccc2)CCN(C(=O)C2CCOCC2)CC1	3	9	4	·
CN1C(=O)/C(=C/c2cc(N=Nc3ccccc3)ccc2O)SC1=S	7	3	-6	4
Cc1cc2ncn(C(=O)c3c(-c4c(Cl)cccc4Cl)noc3C)c2cc1C	-7	-3	0	1
COCCCNC(=S)NC(=O)c1ccc(C)cc1	-7	-1	3	2
CSc1nsc(SC)c1NC(=O)OCC1CCCO1 (configuration not stated)	7	-3	9	-1
Cc1ccc(NC(=O)c2ccco2)c(NC(=O)Cc2cccs2)c1	-9	2	1	3
O=[N+]([O-])c1ccc(/C=N/Nc2ccc3ccccc3c2)o1	76*	66*	-19	-10
C/C(=N\NC(=O)c1c(Br)cnn1C)c1ccc(NC(=O)c2ccc(F)cc2)cc1	2	10	-7	·
CCNc1nc(N)c(C(=O)c2ccc(Cl)s2)s1	51	21	0	3
Cc1cc(OCC(=O)NC(C)(C)C)ccc1Cl	5	-6	-1	0
CCOC(=O)Nc1nc(-c2ccccc2)c(C(=O)c2ccc(Cl)cc2)s1	-37	-48	40*	20*
COC(=O)c1ccc(C2C(Oc3ccc(OC)cc3)C(=O)N2CCc2ccc(OC)c(OC)c2)cc1 (configuration not stated)	-15	3	11	3
COc1ccc(/C(O)=C/C(=O)C(=O)NNC(=O)C(O)(c2ccccc2)c2ccccc2)cc1	111*	103*	-12	3
COC(=O)[C@@]1(Cc2ccc(F)cc2)[C@H]2c3cc(C(=O)N(C)C)n(Cc4ccc(OC)c(OC)c4)c3C[C@H]2CN1C(=O)c1ccccc1	17	-1	7	8
N=c1n(CCN2CCCCC2)c2ccccc2n1CC(O)c1ccc(Cl)c(Cl)c1 (configuration not stated)	-37	-23	36*	53*
O=C(NCc1ccc(F)cc1)c1ccc(S(=O)(=O)Nc2cccc(C(F)(F)F)c2)cc1	48*	37*	-10	-1
N#Cc1c(-c2ccccc2)c(-c2ccccc2)nn(CC(=O)NNC(=O)Nc2ccc(Cl)cc2)c1=O	51*	39*	·	·
CN(C)S(=O)(=O)c1ccc(C(=O)OCCn2cnc3c2c(=O)n(C)c(=O)n3C)cc1	-8	-8	4	·
COC(=O)COc1ccc2c(-c3cccc([N+](=O)[O-])c3)cc(=O)oc2c1	8	-6	0	1
SMILES	NPY-Y1 PAM-ag	NPY2 pot ag	NPY Y1 blocker	NPY Y2 blocker
Cc1ccccc1OCC(O)CN (configuration not stated)	80*	44*	-16	3
CC(Oc1ccc(Cl)cc1)c1ccnn1S(=O)(=O)c1ccc(Cl)cc1 (configuration not stated)	-9	-20	21*	22*
Cc1nn(C(C)(C)C)c(OC(=O)c2ccc3c(c2)OCO3)c1Sc1ccccc1	-33	-26	48*	29*
CC(C)CN1CCN(Cc2cc(F)ccc2-n2cccn2)CC1CCO (configuration not stated)	-11	-3	22*	·
Fc1cccc(Cc2noc(CN3CCCN(C4Cc5ccccc5C4)CC3)n2)c1	-1	-7	22*	·
CC(CNCc1ccc2c(c1)OCO2)NCc1ccc2c(c1)OCO2 (configuration not stated)	-37	-20	24*	19*
Cc1ccc(Cl)cc1NC1=NC(=S)N(C(C)C)C12CCCCC2	-12	-1	1	0
O=C1NC(=NCc2ccccc2)S/C1=C\c1ccccc1	-21	-5	4	1
Cc1ccc(S(=O)(=O)N(C)C)cc1NC(=O)CN1C(=O)NC2(CCCc3ccccc32)C1=O (configuration not stated)	-11	-1	0	2
CCCCn1c(-c2nonc2N)nc2ccccc21	-31	-10	2	9
CCCN1Cc2cccc(C(=O)N3CCN(c4ccc(OC)cc4)CC3)c2C1=O	6	-4	-4	·
CC(=O)C(Cc1cccc(F)c1)(Cc1cccc(F)c1)C(C)=O	0	-10	6	·
Cc1cccc(N2CCN(Cc3nc(-c4ccccc4Cl)oc3C)CC2)n1	-18	-39	20*	·
CCSc1nnc(NC(=O)NC(CC)(C(F)(F)F)C(F)(F)F)s1	47*	23	1	0
CCN(C(=O)COc1cc(=O)n(CC)c2ccccc12)c1cc(Cl)ccc1OC	-15	-25	23*	17*
CCOC(=O)N1CCN(CC(=O)Nc2sc(CC)cc2C(=O)c2ccc(OC)cc2)CC1	-24	-4	·	·
CCOC(=O)Cn1c(=O)oc2cc(S(=O)(=O)Nc3cccc(C)c3)ccc21	32*	43*	-6	-4
O=C(NCCCn1ccnc1)Nc1ccc(Cl)c(Cl)c1	-18	1	3	1
CC(=O)NC(Cc1ccc(F)cc1)C(=O)N1CCN(C(=O)NCc2ccccc2)CC1 (configuration not stated)	-8	-2	8	3
COC(=O)c1ccccc1C(=O)N1CCCC(CCC(=O)NCc2ccc(F)c(F)c2)C1 (configuration not stated)	-13	0	3	·
Cc1ccccc1Cn1c(=N)n(CC(O)c2ccco2)c2ccccc21 (configuration not stated)	-21	-7	25*	23*
COc1cc(C(=O)Nc2cccc(-c3nnc(-c4ccco4)o3)c2)ccc1OC(C)=O	13	9	3	·
O=C(NCc1cccs1)C1CCCN1C(=O)Nc1ccccc1 (configuration not stated)	111*	102*	-16	0
Cc1ccc(S(=O)(=O)N2CCC(C(=O)Nc3nnc(-c4ccco4)s3)CC2)cc1	44*	52*	-8	0
Cc1ccc2oc(=O)c3cc(C(=O)NCc4ccco4)sc3c2c1	4	1	22*	45*
OC(CNCCC(c1ccccc1)c1ccccc1)COc1ccccc1 (configuration not stated)	96*	89*	-9	·
CC1CC(C)CN(CCOc2ccccc2-c2ccccc2)C1 (configuration not stated)	-23	-9	34*	30*
CCOc1ccccc1C(=O)Nc1ccsc1C(=O)OC	-28	-23	21*	20*
O=C(CNC(=O)c1ccc2ccccc2c1)OCC(=O)N1CCN(S(=O)(=O)c2ccc3ccccc3c2)CC1	10	16	-7	-3
CSc1nc(-c2ccco2)nn1S(=O)(=O)c1ccccc1	-39	6	24*	7
